Consider one molecule from ChEMBL document CHEMBL2440054, “Largazole Arrests Cell Cycle at G1 Phase and Triggers Proteasomal Degradation of E2F1 in Lung Cancer Cells” (ACS Med Chem Lett, 2013).

Calls of active or inactive are those of the source. No cut-off for these calls is given here.

A word on the IC50: it is the point on the concentration scale where inhibition reaches its midpoint. Low readings indicate inhibition by little substance, high ones a need for much substance.

The subject of assay [1] is A549. The assay is described as follows: Downregulation of p21 protein expression in human A549 cells at 0.1 uM after 4 hrs by Western blotting analysis in presence of protein synthesis inhibitor cycloheximide. The assay is classed as functional, cell-based. In general terms: Immunoblotting shows a protein as a band on a membrane.
The subject of a further assay is NCI-H460. The assay is described as follows: Cytotoxicity against human NCI-H460 cells assessed as inhibition of colony formation pretreated for 24 hrs followed by seeding measured after 10 days by clonogenic assay. Format: functional, cell-based. Summed up:
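Soft-agar clonogenic assay. Cells pretreated 24 h with largazole or DMSO, then seeded in 0.3% soft agar upper layer over 0.6% soft agar lower layer. Colonies counted by microscope after 10 days. Mean ± SD of three independent experiments.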

In assay [2] the target is Transcription factor E2F1 (Homo sapiens) (UniProt Q01094). Briefly: Inhibition of E2F1 in human A549 cells assessed as downregulation of PCNA gene expression at 0.1 uM after 6 to 36 hrs by RT-PCR analysis. The assay is classed as cell-based. A digest of the protocol:
(§1)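 A549 cells given 0.1 μM over a time course. RNA extracted and RT-PCR run with gene-specific primers. Bands quantified by densitometry and normalized to GAPDH.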

Assay [3] has the same target. Briefly: Induction of E2F1 degradation in human NCI-H460 cells at 0.1 uM after 12 to 24 hrs by Western blotting analysis. Format: cell-based. A digest of the protocol:
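Each cell line (16-HBE, 95D, L78, H1975, H460) treated with 0.1 μM largazole for indicated times. Lysates Western blotted for E2F1.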

Assay [4] concerns A549. Briefly: Cell cycle arrest in human A549 cells assessed as accumulation at G1 phase at 0.1 uM after 24 hrs by propidium iodide staining-based flow cytometric analysis (reference value: 48.3%). The assay is classed as functional. In general terms: A flow cytometer gives signals particle by particle.
The test system of a further assay is NCI-H1975. Briefly: Cytotoxicity against human NCI-H1975 cells after 48 hrs by CCK-8 assay. Format: functional, cell-based. The settings on record: NCI-H1975, 48 h. A digest of the protocol: (§2)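 Cells treated with a range of largazole concentrations for 48 h. Proliferation read by CCK-8 assay; IC50 derived from the concentration series.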
On the technique in general: Formazan colour is commonly taken as a measure of viable cells.

Assay [5] deals with A549. The assay is described as follows: Growth inhibition of human A549 cells at 0.1 uM after 24 to 48 hrs by trypan blue exclusion assay. Format: functional, cell-based. A digest of the protocol:
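Cells treated with largazole for indicated times. Viability evaluated by trypan blue exclusion.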

The subject of assay [6] is A549. The assay is described as follows: Induction of apoptosis in human A549 cells assessed as effect on caspase-8 protein expression at 0.1 uM after 48 hrs by Western blotting analysis. Format: functional, cell-based. Summed up:
(§3)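 A549 cells given largazole 0.1 μM for indicated times, lysed, and Western blotted for pro-/cleaved caspase-9, caspase-8, pro-/active caspase-3 and PARP.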

Assay [7] has as its system A549. The assay is described as follows: Cell cycle arrest in human A549 cells assessed as accumulation at G2 phase at 0.1 uM after 24 hrs by propidium iodide staining-based flow cytometric analysis (reference value: 3.7%). Format: functional.
Assay [8] concerns A549. The assay is described as follows: Downregulation of p21 protein expression in human A549 cells at 0.1 uM after 1 hr by Western blotting analysis in presence of protein synthesis inhibitor cycloheximide. The assay is classed as functional, cell-based.
Assay [9] is described as follows: Cytotoxicity against human L78 cells after 48 hrs by CCK-8 assay. Format: functional, cell-based. The settings on record: L78, 48 h. Summed up: as §2
For assay [10], the target named is Transcription factor E2F1 (Homo sapiens) (UniProt Q01094). The assay is described as follows: Inhibition of E2F1 in human A549 cells assessed as downregulation of DHFR gene expression at 0.1 uM after 6 to 36 hrs by RT-PCR analysis. The assay is classed as cell-based. Summed up:
as §1

The test system of assay [11] is A549. The assay is described as follows: Upregulation of p21 mRNA expression in human A549 cells at 0.1 uM after 12 hrs by RT-PCR analysis. Format: functional, cell-based. A digest of the protocol:
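A549 cells at 0.1 μM over a time course. RNA extracted, and p21 mRNA assessed by RT-PCR with specific primers.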

The target of assay [12] is Transcription factor E2F1 (Homo sapiens) (UniProt Q01094). Briefly: Induction of E2F1 translocation from nucleus to cytoplasm in human A549 cells at 0.1 uM after 12 to 24 hrs by DAPI staining-based immunofluorescence analysis. Format: cell-based. Summed up:
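A549 cells given 0.1 μM largazole for 12 to 24 h. Immunofluorescence with anti-E2F1 antibody, nuclei counterstained with DAPI.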

Assay [13] is described as follows: Cytotoxicity against human H466 cells after 48 hrs by CCK-8 assay. The assay is classed as functional, cell-based. The settings on record: H466, 48 h. Summed up: as §2
Assay [14] deals with Transcription factor E2F1 (Homo sapiens) (UniProt Q01094). The assay is described as follows: Induction of E2F1 degradation in human A549 cells at 0.1 uM after 12 hrs by Western blotting analysis in presence of proteasome inhibitor bortezomib. Format: cell-based. A digest of the protocol: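 A549 cells pretreated 2 h with bortezomib (100 nM) or MG-132 (10 μM), then given largazole 0.1 μM for a further 12 h. Lysates Western blotted for E2F1.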

Assay [15] in a line: Cytotoxicity against human 16HBE cells after 48 hrs by CCK-8 assay. The assay is classed as cell-based. To be noted: 16HBE14o-. Summed up: as §2
Assay [16] addresses T1, Retinoblastoma-associated protein (Homo sapiens) (UniProt P06400).
T1 sequence (whole entry): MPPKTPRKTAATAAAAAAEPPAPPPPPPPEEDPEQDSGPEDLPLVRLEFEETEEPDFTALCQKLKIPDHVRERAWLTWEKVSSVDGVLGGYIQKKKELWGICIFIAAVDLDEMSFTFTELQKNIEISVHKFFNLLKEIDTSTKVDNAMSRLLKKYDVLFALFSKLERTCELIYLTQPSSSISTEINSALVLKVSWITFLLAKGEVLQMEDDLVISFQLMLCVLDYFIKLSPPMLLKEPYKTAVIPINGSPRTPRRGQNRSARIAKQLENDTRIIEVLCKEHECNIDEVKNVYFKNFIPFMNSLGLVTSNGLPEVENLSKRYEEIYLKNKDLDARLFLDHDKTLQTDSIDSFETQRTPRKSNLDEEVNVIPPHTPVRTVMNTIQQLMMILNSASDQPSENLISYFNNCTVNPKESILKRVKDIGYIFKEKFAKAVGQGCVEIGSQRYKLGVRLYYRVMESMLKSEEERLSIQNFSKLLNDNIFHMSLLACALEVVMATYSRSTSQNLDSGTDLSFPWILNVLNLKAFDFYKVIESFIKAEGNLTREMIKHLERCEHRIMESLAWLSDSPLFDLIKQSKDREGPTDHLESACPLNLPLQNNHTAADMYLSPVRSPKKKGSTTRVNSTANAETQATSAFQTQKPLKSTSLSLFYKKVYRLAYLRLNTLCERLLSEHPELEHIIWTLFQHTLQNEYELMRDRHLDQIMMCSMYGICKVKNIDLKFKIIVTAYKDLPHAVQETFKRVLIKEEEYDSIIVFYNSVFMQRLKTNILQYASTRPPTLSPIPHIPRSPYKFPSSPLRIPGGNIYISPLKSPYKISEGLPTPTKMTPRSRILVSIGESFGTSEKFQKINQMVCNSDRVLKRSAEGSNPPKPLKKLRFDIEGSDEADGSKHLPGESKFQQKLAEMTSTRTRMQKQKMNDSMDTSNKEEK
The assay is described as follows: Dephosphorylation of Rb in human A549 cells at 0.1 uM after 6 to 12 hrs by Western blotting analysis. The assay is classed as cell-based.

For assay [17], the system named is A549. Briefly: Cell cycle arrest in human A549 cells assessed as accumulation at S phase at 0.06 uM after 24 hrs by propidium iodide staining-based flow cytometric analysis (reference value: 48%). Format: functional.
For assay [18], the system named is A549. Briefly: Induction of apoptosis in human A549 cells assessed as decrease in pro-caspase-3 level at 0.1 uM after 48 hrs by Western blotting analysis. Format: functional, cell-based. Summed up:
as §3

Assay [19] in a line: Cytotoxicity against human SPCA1 cells after 48 hrs by CCK-8 assay. Format: functional, cell-based. To be noted: SPCA1, 48 h. A digest of the protocol:
as §2

Assay [20] deals with A549. Briefly: Cell cycle arrest in human A549 cells assessed as accumulation at G2 phase at 0.06 uM after 24 hrs by propidium iodide staining-based flow cytometric analysis (reference value: 3.7%). Format: functional.

Chain of Transcription factor E2F1 (Homo sapiens) (Q01094 whole entry): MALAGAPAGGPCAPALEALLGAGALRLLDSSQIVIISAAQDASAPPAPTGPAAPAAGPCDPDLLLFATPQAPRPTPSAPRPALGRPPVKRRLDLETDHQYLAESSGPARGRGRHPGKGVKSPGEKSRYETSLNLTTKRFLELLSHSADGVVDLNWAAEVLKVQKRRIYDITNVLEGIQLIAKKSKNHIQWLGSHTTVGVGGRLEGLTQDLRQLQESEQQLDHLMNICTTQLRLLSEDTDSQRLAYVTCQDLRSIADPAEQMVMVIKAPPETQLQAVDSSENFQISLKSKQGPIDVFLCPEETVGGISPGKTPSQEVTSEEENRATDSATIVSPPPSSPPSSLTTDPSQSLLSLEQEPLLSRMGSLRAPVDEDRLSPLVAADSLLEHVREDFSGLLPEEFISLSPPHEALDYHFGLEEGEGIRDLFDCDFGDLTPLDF

In the case of `CCCCCCCC(=O)SCC/C=C/[C@@H]1CC(=O)NCc2nc(cs2)C2=N[C@@](C)(CS2)C(=O)N[C@@H](C(C)C)C(=O)O1` [LARGAZOLE], the result (in the assay with A549 [1]; in [3]; in the assay with A549 [11]; in [12]; in assay [16]; in the assay on A549 [18]) was Active. In addition, in the assay with NCI-H460, the inhibition result is “Dose-dependent effect”. The inhibition entry in assay [2] and in assay [10] was “Active” throughout. Further, the Activity was found to be 88.2% in the assay with A549 [4], 3.3% in the assay on A549 [7], 6.5% in the assay on A549 [17] and 3.1% in the assay with A549 [20]. In addition, the IC50 with NCI-H1975 is 83 nM; in assay [9], 570 nM; in assay [13], 520 nM; in assay [15], more than 10000 nM; in assay [19], 140 nM. Further, the “growth inhibition (GI)” value in the assay with A549 [5] is “Active”. Besides, the outcome (in the assay on A549 [6]; with A549 [8]; in [14]) was inactive.
